22 compounds from ChEMBL document CHEMBL1759963, “Synthesis and biological evaluation of 4-styrylcoumarin derivatives as inhibitors of TNF-α and IL-6 with anti-tubercular activity” (2011) can be followed below.

What all share (type): functional
Assay [1] deals with THP-1. In words: Antiinflammatory activity in human THP1 cells assessed as inhibition of LPS-induced TNFalpha production at 10 uM after 24 hrs by ELISA. As to conditions: THP-1, 24 h. The procedure, abridged:
(§1)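 THP-1 cells grown in RPMI 1640 with 10% FBS, penicillin and streptomycin, then differentiated with PMA. Test compound or vehicle (0.5% DMSO) added and preincubated 30 min at 37 °C. LPS (E. coli 0127:B8) then added and cells incubated 24 h at 37 °C, 5% CO2. Supernatant TNF-α and IL-6 measured by ELISA. Cytotoxicity checked in parallel by CCK-8. Percent inhibition versus control.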

The test system of assay [2] is THP-1. In words: Antiinflammatory activity in human THP1 cells assessed as inhibition of LPS-induced IL6 production at 10 uM after 24 hrs by ELISA. Particulars: THP-1, 24 h. The method in brief:
as §1
(In an ELISA, binding on a coated surface is turned into a signal by an enzyme label.)

Assay [3] has as its system Mycobacterium tuberculosis. In words: Antitubercular activity against Mycobacterium tuberculosis H37Rv ATCC 27294 at 6.25 ug/ml by microplate alamar blue assay. The procedure, abridged: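 Primary screen against M. tuberculosis H37Rv (ATCC 27294) in BACTEC 12B medium by microplate Alamar Blue assay. Tested at 6.25 µg/mL or molar equivalent of the highest-MW compound in the congener series. Fluorescent compounds instead tested in the BACTEC 460 radiometric system.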

As for `N#Cc1c(/C=C/c2ccccc2)c2cc(Cl)ccc2oc1=O`, the inhibition at 10 µM in the assay on THP-1 [1] was found to be 32%; in the assay on THP-1 [2], 87%. Besides, the inhibition at 6.25 µg/mL in assay [3] is 55%.
For the compound `N#Cc1c(/C=C/c2ccc(F)cc2)c2cc(Cl)ccc2oc1=O`, the inhibition at 10 µM in the assay with THP-1 [1] turned out to be 0%; with THP-1 [2] it was 61%.
Consider `N#Cc1c(/C=C/c2ccccc2Cl)c2cc(Cl)ccc2oc1=O`, for which the inhibition at 10 µM in the assay with THP-1 [1] was 0%; in the assay on THP-1 [2], 19%.
As to `N#Cc1c(/C=C/c2cccc(Cl)c2)c2cc(Cl)ccc2oc1=O`, the inhibition at 10 µM with THP-1 [1] came to 0%; with THP-1 [2], 21%. Moreover, the inhibition at 6.25 µg/mL in assay [3] was found to be 69%.
With `N#Cc1c(/C=C/c2ccc(Cl)cc2)c2cc(Cl)ccc2oc1=O`, the inhibition at 10 µM is 0% in the assay on THP-1 [1] and 4% in the assay on THP-1 [2].
As to `N#Cc1c(/C=C/c2cccc(Br)c2)c2cc(Cl)ccc2oc1=O`, the inhibition at 10 µM worked out at 0% in the assay with THP-1 [1] and 2% in the assay with THP-1 [2]. Besides, 6.25 µg/mL produced 23% inhibition in assay [3].
With `N#Cc1c(/C=C/c2ccccc2[N+](=O)[O-])c2cc(Cl)ccc2oc1=O`, the inhibition at 10 µM with THP-1 [1] came out at 0%; in the assay on THP-1 [2], 14%. For the same compound, the inhibition at 6.25 µg/mL in assay [3] stood at 11%.
On to `N#Cc1c(/C=C/c2cccc([N+](=O)[O-])c2)c2cc(Cl)ccc2oc1=O`, for which the values for the inhibition at 10 µM in the assay on THP-1 [1] and in the assay with THP-1 [2] were 0% and 72%, respectively. Also, in assay [3], the inhibition at 6.25 µg/mL amounted to 69%.
For the compound `N#Cc1c(/C=C/c2cccc(O)c2)c2cc(Cl)ccc2oc1=O`, the inhibition at 10 µM in the assay on THP-1 [1] came out at 23%; in the assay with THP-1 [2], 39%.
In the case of `N#Cc1c(/C=C/c2ccc(O)cc2)c2cc(Cl)ccc2oc1=O`, the inhibition at 10 µM was 0% in the assay with THP-1 [1] and 73% in the assay with THP-1 [2].
On to `COc1ccccc1/C=C/c1c(C#N)c(=O)oc2ccc(Cl)cc12`, for which the values for the inhibition at 10 µM in the assay on THP-1 [1] and in the assay with THP-1 [2] were 19% and 17%, respectively. This compound also came in with an inhibition at 6.25 µg/mL in assay [3] of 24%.
Turning to `COc1ccc(/C=C/c2c(C#N)c(=O)oc3ccc(Cl)cc23)cc1`, the inhibition at 6.25 µg/mL in assay [3] turned out to be 33%.
Take `COc1ccc(/C=C/c2c(C#N)c(=O)oc3ccc(Cl)cc23)cc1OC`: the inhibition at 10 µM is 0% with THP-1 [1] and 40% with THP-1 [2]. Testing at 6.25 µg/mL in assay [3] gave an inhibition of 63%.
In the same order, the values of `COc1cc(/C=C/c2c(C#N)c(=O)oc3ccc(Cl)cc23)cc(OC)c1OC` are 38%, 8% and 87%.
On to `N#Cc1c(/C=C/c2cccc(Oc3ccccc3)c2)c2cc(Cl)ccc2oc1=O`, for which the inhibition at 10 µM is 0% with THP-1 [1] and 11% with THP-1 [2]. For the same compound, in assay [3], testing at 6.25 µg/mL gave an inhibition of 72%.
Take `CSc1ccc(/C=C/c2c(C#N)c(=O)oc3ccc(Cl)cc23)cc1`: the values for the inhibition at 10 µM in the assay with THP-1 [1] and in the assay on THP-1 [2] were 0% and 15%, respectively.
In the same order, the values of `C=Cc1ccccc1/C=C/c1c(C#N)c(=O)oc2ccc(Cl)cc12` are 52% and 0%.
In assay [3], `N#Cc1c(/C=C/c2c3ccccc3cc3ccccc23)c2cc(Cl)ccc2oc1=O` displayed an inhibition at 6.25 µg/mL of 81%.
Consider `N#Cc1c(/C=C/c2ccco2)c2cc(Cl)ccc2oc1=O`, for which the inhibition at 10 µM turned out to be 9% in the assay on THP-1 [1] and 0% in the assay with THP-1 [2]. This compound also had an inhibition at 6.25 µg/mL in assay [3] of 63%.
In the case of `N#Cc1c(/C=C/c2c[nH]c3ccccc23)c2cc(Cl)ccc2oc1=O`, the results for the inhibition at 10 µM with THP-1 [1] and with THP-1 [2] were 31% and 0%, respectively.
On to `CN(C)c1ccc(/C=C/c2c(C#N)c(=O)oc3ccc(Cl)cc23)cc1`, for which the inhibition at 10 µM with THP-1 [1] came to 33%; in the assay on THP-1 [2], 0%. This compound also yielded an inhibition at 6.25 µg/mL in assay [3] of 79%.
Consider `COc1cccc(/C=C/c2c(C#N)c(=O)oc3ccc(Cl)cc23)c1`, for which the results for the inhibition at 10 µM in the assay on THP-1 [1] and in the assay on THP-1 [2] were 73% and 0%, respectively. The compound also yielded an inhibition at 6.25 µg/mL in assay [3] of 31%.

By inhibition is commonly meant the change of the read-out against control, counted positive when it falls.
